From ChEMBL document CHEMBL1121659 (J Med Chem, 1981)

Legend:
[1] = Compound was evaluated for the tissue levels after 1 hour of administration of 5 mg/kg through intravenous route, the given data is tissue/plasma ratios heart; format: ADME, organism-based; design: dose 5 mg/kg, route intravenous
In short: (§1)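 Anesthetized male Wistar rats received [14C] compound 5 mg/kg by slow jugular infusion in propylene glycol–0.1 N NaOH (1:1). Tissues were taken at 1 h, four per group, rinsed, blotted and weighed. Fat, muscle and red cells were combusted directly, other organs after EtOH homogenization. Tissue/plasma 14C ratios were computed.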

[2] = Compound was evaluated for the average apparent volume of distribution when administered through intravenous route; format: ADME, organism-based; settings: in vivo, read-out: Vd app
In short: (§2)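 Male Wistar rats under pentobarbital (25 mg/kg ip) received [14C] compound 5 mg/kg iv in propylene glycol–0.1 N NaOH (1:1). Dosing was by jugular infusion, or by tail vein for later time points.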

[3] = Compound was evaluated for the tissue levels after 1 hour of administration of 5 mg/kg through intravenous route, the given data is tissue/plasma ratios liver; format: ADME, organism-based; design: dose 5 mg/kg, route intravenous; in short: as §1
[4] = Compound was evaluated for the biological half life in rats after a dose of 5 mg/kg given intravenous route; format: ADME, organism-based; design: dose 5 mg/kg, route intravenous; settings: rat, in vivo; in short: as §2
Mus musculus [5] = assay: Time to first twitch in intravenous pentylenetetrazole test in mice at 1000 mg/kg for 24 hr time of test; format: functional
In short: (§3)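 Carworth Farm No. 1 mice (average 20 g) were dosed ip. At set times afterwards, 0.5% pentylenetetrazol in heparinized saline was infused into the tail vein at 0.34 mL/min. Time to first twitch was recorded in individual mice, with observation to 240 s.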

[6] = Compound was evaluated for the biological half life in rats after a dose of 5 mg/kg given intraperitoneal route; format: ADME, organism-based; design: dose 5 mg/kg, route intraperitoneal; settings: rat, in vivo, ip
In short: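 Male Wistar rats were given [14C] compound 5 mg/kg ip in propylene glycol (2 mL/kg). Blood was taken by cardiac puncture under ether at 1, 2, 3, 5 and 7 days, six rats per time point. Plasma 14C was counted to give the β-phase elimination half-life and plasma levels.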

Mus musculus [7] = assay: Time to first twitch in intravenous pentylenetetrazole test in mice at 150 mg/kg for 72 h time of test; format: functional; in short: as §3
Mus musculus [8] = assay: Time to first twitch in intravenous pentylenetetrazole test in mice at 150 mg/kg for 96 hr time of test; format: functional; in short: as §3
[9] = Compound at the dose 10 mg/kg administered intraperitoneally was evaluated for the excretion rate in rats in 7 days through urine; format: ADME, organism-based; design: dose 10 mg/kg, route intraperitoneal; settings: rat, ip, read-out: Excretion
In short: (§4)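 Male Wistar rats (150–330 g) in individual metabolic cages received [14C] compound 10 mg/kg ip in propylene glycol (5 mL/kg), n=4. Urine and feces were collected for 7 days. Urine was diluted with EtOH and counted directly. Fecal EtOH homogenates were dried, combusted and counted as trapped 14CO2.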

Mus musculus [10] = assay: Time to first twitch in intravenous pentylenetetrazole test in mice at 500 mg/kg for 48 hr time of test; format: functional
In short: (§5)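 Carworth Farm no. 1 mice (av wt 20 g) given the compound ip; at the designated time afterwards, 0.5% pentylenetetrazol in heparinized saline was infused into the tail vein at 0.34 mL/min. Time to first twitch (minimal excitation) was recorded for individual mice, observed up to 240 s.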

Mus musculus [11] = assay: Time to first twitch in intravenous pentylenetetrazole test in mice at 100 mg/kg for 30 h time of test; format: functional; in short: as §3
Mus musculus [12] = assay: Time to first twitch in intravenous pentylenetetrazole test in mice at 150 mg/kg for 30 hr time of test; format: functional; in short: as §3
[13] = Compound was evaluated for the biological half life of elimination in feces; format: ADME, tissue-based; settings: faeces
[14] = Compound was evaluated for the tissue levels after 1 hour of administration of 5 mg/kg through intravenous route, the given data is tissue/plasma ratios red cells; format: ADME, organism-based; design: dose 5 mg/kg, route intravenous; in short: as §1
[15] = Compound was evaluated for the plasma biological half life in the Swiss webster mouse when administered at the […]; format: ADME, organism-based
In short: (§6)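 Swiss Webster mice (20–30 g) received [14C] compound 10 mg/kg ip. Four animals were killed at each of 12, 18, 24, 36, 48 and 72 h. Radioactivity was measured in plasma and brain, and the plasma elimination half-life was derived from these levels.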

[16] = Compound at the dose 10 mg/kg administered intraperitoneally was evaluated for the excretion rate in rats in 7 days through feces; format: ADME, organism-based; design: dose 10 mg/kg, route intraperitoneal; settings: rat, faeces, ip, read-out: Excretion; in short: as §4
Mus musculus [17] = assay: Time to first twitch in intravenous pentylenetetrazole test in mice at 300 mg/kg for 30 hr time of test; format: functional; in short: as §3
Mus musculus [18] = assay: Time to first twitch in intravenous pentylenetetrazole test in mice at 750 mg/kg for 24 hr time of test; format: functional; in short: as §5
[19] = Compound was evaluated for the cumulative excretion rate in rats at the dose 10 mg/kg, intraperitoneally for 18 days through feces; format: ADME, organism-based; design: dose 10 mg/kg, route intraperitoneal; settings: rat, faeces, ip, read-out: Excretion
In short: (§7)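 Four male Wistar rats were dosed with [14C] compound at 10 mg/kg ip in propylene glycol (5 mL/kg). Urine and feces were collected at 3-day intervals for 18 days. Fecal EtOH homogenates were combusted and counted. Daily fecal rate for the 0–3 day interval was corrected for gastrointestinal transit time (about 18 h).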

[20] = Compound was evaluated for the toxicity in mouse on 7 th day when administered through intraperitoneal route; format: organism-based; settings: in vivo, ip
In short: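 Male Swiss Webster mice (20–40 g) dosed in propylene glycol (10–20 mL/kg), ip at 10, 20, 50, 100 and 200 mg/kg or po at 100 and 200 mg/kg. Ten mice per dose level, observed for toxicity for 1 week. LD50 taken at 7 days.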

Mus musculus [21] = assay: Time to first twitch in intravenous pentylenetetrazole test in mice at 100 mg/kg for 96 hr time of test; format: functional; in short: as §3
[22] = Compound was evaluated for the Brain levels at 24 h in the Swiss webster mouse when administered at the […]; format: ADME, organism-based; settings: read-out: Plasma level; in short: as §6
Mus musculus [23] = assay: Time to first twitch in intravenous pentylenetetrazole test in mice at 300 mg/kg for 48 hr time of test; format: functional; in short: as §3
[24] = Compound was evaluated for the cumulative excretion rate in rats at the dose 10 mg/kg, intraperitoneally for 18 days through urine; format: ADME, organism-based; design: dose 10 mg/kg, route intraperitoneal; settings: rat, ip, read-out: Excretion; in short: as §7

O=C1NC(=O)C(c2ccc(C(F)(F)F)cc2)(c2ccc(C(F)(F)F)cc2)N1
Kp at 1 h [1]: 0.66 | Vd [2]: 0.42 L/kg | Kp at 1 h [3]: 0.96 | half-life [4]: 66.7 h | Time (Mus musculus [5]): 25.5 s | half-life [6]: 71.7 h | Time (Mus musculus [7]): 24.1 s | Time (Mus musculus [8]): 23.4 s | dose excreted at 168 h [9]: 0.3% | Time (Mus musculus [10]): 28.7 s | Time (Mus musculus [11]): 23.1 s | Time (Mus musculus [12]): 28.6 s | half-life [13]: 93.6 h | Kp at 1 h [14]: 0.12 | half-life [15]: 115 h | dose excreted at 168 h [16]: 67% | Time (Mus musculus [17]): 22 s | Time (Mus musculus [18]): 26.6 s | dose excreted at 432 h [19]: 94% | LD50 at 7 days [20]: 40 mg/kg | Time (Mus musculus [21]): 27.5 s | concentration at 24 h [22]: 3500 ng/mL | Time (Mus musculus [23]): 32.4 s | dose excreted at 432 h [24]: 0.25%
